Data as given in ChEMBL document CHEMBL1137600, “From docking false-positive to active anti-HIV agent” (J Med Chem, 2007).
Calls of active or inactive are those of the source. No cut-off for these calls is given here.

Tests used:
[1] = test system: Human immunodeficiency virus 1; assay: Antiviral activity against HIV1 3B in human MT2 cells by MTT assay; type: functional, organism-based; details: for EC50: Human immunodeficiency virus 1, 3B
How it was run: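 HIV-1 IIIB infection of human MT-2 T-cells; MTT colorimetric read-out of cell protection. Antiviral curves were run in triplicate at each concentration.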

[2] = test system: MT2; assay: Cytotoxicity against human MT2 cells by MTT assay; type: functional
How it was run: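 Human MT-2 cells, MTT colorimetric read-out. CC50 is the concentration giving 50% inhibition of MT-2 cell growth.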

Compound	Activity [1]	CC50 [2]	EC50 [1]
COc1ccc(Cc2nnc(Nc3ccc(C)cc3)o2)cc1OC	inactive	61 µM	–
Cc1ccnc2c1NC(=O)c1cccnc1N2C1CC1 [NEVIRAPINE]	–	> 10 µM	–
Cc1cc(Nc2nnc(Cc3c(Cl)cccc3Cl)o2)ccc1Cl	–	> 100 µM	1.3 µM
Clc1ccc(Nc2nnc(Cc3cccc(Cl)c3)o2)cc1	–	32 µM	> 10 µM
c1ccc(Cc2nnc(Nc3ccccc3)o2)cc1	inactive	> 100 µM	–
Cc1cc(C)cc(Cc2nnc(Nc3ccc(Cl)cc3)o2)c1	inactive	> 100 µM	–
Clc1ccc(Nc2nnc(Cc3c(Cl)cccc3Cl)o2)cc1	–	20 µM	0.82 µM
Clc1ccc(Nc2nnc(Cc3c(Cl)cccc3Cl)o2)cc1Cl	–	> 100 µM	0.31 µM
O=C1Nc2ccc(Cl)cc2C(C#CC2CC2)(C(F)(F)F)O1 (single isomer, unassigned) [EFAVIRENZ]	–	3 µM	–
Cc1cn([C@H]2C=C[C@@H](CO)O2)c(=O)[nH]c1=O [STAVUDINE]	–	> 100 µM	1.6 µM
COc1cc(Nc2nnc(Cc3c(Cl)cccc3Cl)o2)c(Cl)cc1Cl	inactive	9 µM	–
FC(F)(F)c1cc(Nc2nnc(Cc3c(Cl)cccc3Cl)o2)ccc1Cl	inactive	9 µM	–
Clc1ccc(Nc2nnc(Cc3ccccc3)o2)cc1	inactive	31 µM	–
Clc1ccc(Cc2nnc(Nc3ccc(Cl)cc3)o2)cc1	inactive	> 100 µM	–
